Assay outcomes: PubChem, several laboratories
UCH37 DUB inh – human UCH37 deubiquitinating enzyme inhibition | purified proteasome/UCH37, Ub-AMC cleavage fluorescence | inhibition, % (no concentration beside the values) | Q9Y5K5 | AID 588478 | actives 0.33% (n = 330,000);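 active = mean inhibition over replicate wells above about 20%, limit read from the data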;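 note: 0% = compound-free wells with enzyme and 100% = wells lacking proteasome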
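Material: Human UCH37 enzyme supplied as purified proteasome complex | Schedule: 30 min preincubation with enzyme, 25 min cleavage at room temperature | Detection: AMC fluorescence 355/460 nm | Measure: % inhibition of Ub-AMC cleavage fluorescence | Controls: Wells without proteasome as full block, compound-free enzyme plus substrate as uninhibited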
MEKK2wt PB1 HTS – raises or lowers MEK5 binding to wildtype human MEKK2 PB1 domain. Q9Y2U5. bead flow cytometry, Alexa488-MEK5 binding to MEKK2 WT; actives lie on both sides. binding response (% of control), % at 10 µM. actives 1.1% (n = 290,000); in the data active = binding response below about 67% or above about 130%
MEKK2mut PB1 HTS – signal of MEK5 binding to mutant human MEKK2 PB1 domain; bead flow cytometry, Alexa488-MEK5 binding to MEKK2 mutant; percent response, % at 10 µM; actives 0.35% (n = 290,000); in the data active = percent response above about 24%, passing the limit was not always enough
UBC13 inh – blocks human UBC13 polyubiquitin chain formation; actives 0.47% (n = 330,000); P61088; TR-FRET; inhibition, % at 20 µM; in the data active = inhibition above about 45%, passing the limit was not always enough
Apaf1 inhib – inhibitors of human Apaf-1 apoptosome; reconstituted apoptosome caspase-3 activity, DEVD-Rh110 fluorescence; actives 0.71% (n = 330,000); inhibition, % at 20 µM; active = inhibition of at least 40% at 20 µM;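 note: plate controls were DMSO wells for no effect and DEVD-CHO caspase inhibitor wells for full effect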
Target sequence (O14727 whole entry, looked up): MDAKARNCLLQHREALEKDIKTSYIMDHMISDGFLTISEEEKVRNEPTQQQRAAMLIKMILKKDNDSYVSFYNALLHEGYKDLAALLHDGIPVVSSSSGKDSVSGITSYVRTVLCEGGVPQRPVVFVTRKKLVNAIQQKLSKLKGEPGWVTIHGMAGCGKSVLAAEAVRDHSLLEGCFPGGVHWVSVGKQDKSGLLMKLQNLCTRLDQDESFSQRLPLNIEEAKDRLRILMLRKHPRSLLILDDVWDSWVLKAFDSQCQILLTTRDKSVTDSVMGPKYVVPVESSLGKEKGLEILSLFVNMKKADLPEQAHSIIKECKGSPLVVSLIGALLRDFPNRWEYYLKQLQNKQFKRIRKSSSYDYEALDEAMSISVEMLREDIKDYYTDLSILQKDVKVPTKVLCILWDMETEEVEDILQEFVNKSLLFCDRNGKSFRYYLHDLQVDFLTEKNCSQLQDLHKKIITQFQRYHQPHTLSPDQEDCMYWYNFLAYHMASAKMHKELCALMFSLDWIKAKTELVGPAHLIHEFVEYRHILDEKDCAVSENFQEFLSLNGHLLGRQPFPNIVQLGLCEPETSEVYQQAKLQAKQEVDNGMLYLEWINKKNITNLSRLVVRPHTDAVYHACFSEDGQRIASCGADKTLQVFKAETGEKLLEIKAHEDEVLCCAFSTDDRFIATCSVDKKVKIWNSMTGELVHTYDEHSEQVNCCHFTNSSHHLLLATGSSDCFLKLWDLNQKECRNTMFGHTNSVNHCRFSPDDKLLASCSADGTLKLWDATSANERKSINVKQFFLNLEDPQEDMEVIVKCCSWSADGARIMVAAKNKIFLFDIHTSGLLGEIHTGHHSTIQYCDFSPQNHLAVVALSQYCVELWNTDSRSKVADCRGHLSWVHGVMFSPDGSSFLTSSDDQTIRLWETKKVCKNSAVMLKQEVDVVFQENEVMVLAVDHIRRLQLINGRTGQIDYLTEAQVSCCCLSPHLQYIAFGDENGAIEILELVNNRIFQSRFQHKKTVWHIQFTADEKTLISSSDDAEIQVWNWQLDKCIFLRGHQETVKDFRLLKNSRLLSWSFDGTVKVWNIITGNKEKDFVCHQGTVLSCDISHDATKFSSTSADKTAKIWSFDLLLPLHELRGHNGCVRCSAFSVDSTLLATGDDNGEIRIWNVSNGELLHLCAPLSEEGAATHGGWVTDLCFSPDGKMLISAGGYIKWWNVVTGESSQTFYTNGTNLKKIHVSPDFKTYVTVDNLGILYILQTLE
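Medium: Hepes buffer, pH 7.5 / System: biochemical Apaf-1 apoptosome reconstitution / Measured by: Rh110 fluorescence, excitation 480 nm, emission 540 nm / Times: compound with Apaf-1, dATP, procaspase-3 30 min, then 50 min reaction, room temperature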
MEKK3 PB1 HTS – modulators (inhibitors or enhancers) of MEK5 binding to human MEKK3 PB1 domain. Q99759. bead-based flow cytometry, Alexa488-MEK5 binding to MEKK3; actives lie on both sides; 0 = blocked by unlabeled MEK5, 100 = vehicle. binding response (% of control), % at 10 µM. actives 1.4% (n = 290,000). AID 1529;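 active = binding response more than 3 SD above or below the average of its plate-row segment, actives on both sides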;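 note: Alexa488 bead fluorescence after subtracting the streptavidin-only scavenger bead signal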
MEKK2wt confirm – raises or lowers MEK5 binding to wildtype human MEKK2, retest; shares compounds with MEKK3 PB1 HTS; bead flow cytometry, Alexa488-MEK5 binding to MEKK2 WT; actives lie on both sides; binding response (% of control), % at 10 µM; actives 2.4% (n = 5,900); AID 1892; in the data active = binding response below about 16% or above about 210%; inactive = in between
MEKK2mut confirm – signal of MEK5 binding to mutant human MEKK2, retest; actives 2% (n = 5,900); AID 1893; percent response, % at 10 µM; bead flow cytometry, Alexa488-MEK5 binding to MEKK2 mutant; shares compounds with MEKK3 PB1 HTS; in the data active = percent response mostly above about 71%, no sharp cut-off; inactive = mostly below about 38%;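 note: higher means compound restores mutant binding toward wildtype level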
MEKK3 confirm – confirmation of inhibitors of MEK5 binding to human MEKK3. AID 1894. binding response (% of control), % at 10 µM. actives 1.8% (n = 5,900). bead flow cytometry, Alexa488-MEK5 binding to MEKK3; stronger effect = lower value. shares compounds with MEKK3 PB1 HTS;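 active = binding response below 72% of control, or above a set upper limit, though filed actives all read lower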;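 note: 100% = DMSO only wells and 0% = binding blocked by excess unlabeled MEK5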
* marks the source's active call; other numbers are inactive results; i = inactive; . = not tested or not shown; ! = not confirmed by another sample; [ ] = another dose, or the depositor's remark. In the library only some 3% were active in any assay of this set; here they are far more common.

SMILES	UCH37 DUB inh	MEKK2wt PB1 HTS	MEKK2mut PB1 HTS	UBC13 inh	Apaf1 inhib	MEKK3 PB1 HTS	MEKK2wt confirm	MEKK2mut confirm	MEKK3 confirm
CC(C)(C)CNC(=O)[C@]1(C)CCC[C@@]2(C)C3CC[C@@]4(C)C[C@]3(CCC21)CC4=O (stereo not given in full)	3.5	.	.	3.9	18.2	.	.	.	.
CC/C(=N\N1CCN(C)CC1)c1c(O)[nH]c(=O)[nH]c1=O	1.9	105.0	0.0	1.3	1.8	140.0*	104.0	4.0	100.0
CC[n+]1c(SC)ccc2cc(OC)ccc21	-62.8	108.0	1.0	-4.9	-9.4	175.0*	107.0	5.0	103.0
Cc1cc(OCCN2CC2)c2ccccc2n1	.	141.0*	15.0	5.2	6.8	93.0	172.0	51.0	110.0
Clc1ccc(C2NCCc3[nH]cnc32)cc1 (stereo not given)	0.1	137.0*	51.0*	2.8	-6.9	109.0	127.0	12.0	104.0
Cn1c(O)c(/C=C/C=Nc2ccccc2)c(=O)n(C)c1=O	7.9	100.0	6.0	-24.0	-7.7	102.0	.	.	.
Cc1cc(OC(=O)c2cccs2)c2c3c(c(=O)oc2c1)CCCC3	1.9	108.0	0.0	11.9	26.2	151.0*	100.0	-3.0	101.0
Cc1ccccc1NC(=O)NCCN1CC1	.	144.0*	23.0	16.3	15.1	95.0	159.0	22.0	100.0
Cc1ccc(Cl)cc1N1CCN(CCN)CC1	2.3	139.0*	40.0*	9.3	9.2	108.0	128.0	12.0	100.0
COc1cccc(CNCCc2c[nH]c3ccccc23)c1OC	0.8	147.0*	44.0	5.6	-22.3	107.0	114.0	3.0	103.0
O=C(C(Cc1ccccc1)NS(=O)(=O)c1cccc2nsnc12)N1CCC2(CC1)OCCO2 (stereo not given)	4.4	94.0	-4.0	3.7	-1.2	91.0	.	.	.
O=c1[nH]c(=O)n(C2CCCCC2)c(O)c1C=NCCCn1ccnc1	0.4	.	.	-5.3	1.0	.	.	.	.
CC(=NCCCn1ccnc1)c1c(O)n(C2CCCCC2)c(=O)[nH]c1=O	2.9	113.0	23.0	-3.5	-7.2	132.0*	103.0	-2.0	106.0
C=C1C(=O)O[C@@H]2C[C@@H](C)[C@@H]3C=CC(=O)[C@@]3(C)[C@@H](OC(=O)CC(=O)O[C@H]3[C@@H]4C(=C)C(=O)O[C@@H]4C[C@@H](C)[C@@H]4C=CC(=O)[C@]43C)[C@H]12	5.9	96.0	3.0	-36.5	7.9	94.0	.	.	.
CC[C@@H]1C(=O)OC[C@@H]1Cc1cncn1C	4.2	.	.	.	.	.	.	.	.
Cc1nn(C)c(C)c1/C=C1/CC2C3CC=C4CC(O)CCC4(C)C3CCC2(C)C1=O (stereo not given)	3.4	103.0	2.0	-8.3	19.9	105.0	.	.	.
C=CCNC(=O)c1c(N)n(CCN2CCOCC2)c2nc3ccccc3nc12	-306.8	98.0	5.0	2.6	-17.4	97.0	.	.	.
C=C1C(=O)O[C@@H]2C[C@@H](C)[C@@H]3C4OC4C(=O)[C@@]3(C)[C@@H](O)[C@H]12 (stereo not given in full)	6.0	70.0	4.0	-2.7	-4.4	69.0*[inhibitor]	97.0	-5.0	101.0
O=c1cccc2n1CC1CC2CN(Cc2ccc3c(c2)OCO3)C1 (stereo not given)	2.6	-1.0*[inhibitor]	-27.0	9.5	-12.9	2.0*[inhibitor]	109.0	16.0	109.0
Cc1cc(OCC(=O)N[C@H](C(=O)O)c2ccccc2)c2c3c(c(=O)oc2c1)CCC3	-124.3	100.0	-1.0	-5.5	0.6	98.0	.	.	.
CC/C(=N\N1CCCCC1)c1c(O)[nH]c(=O)[nH]c1=O	0.5	109.0	1.0	-10.7	-18.8	106.0	.	.	.
CN(C)c1ccc2c(c1)N=C(c1ccco1)OP2(=S)N1CCOCC1 (stereo not given)	3.5	99.0	2.0	-4.3	-16.3	102.0	.	.	.
CCCNC(=O)N1[C@H]2CC[C@@H]1C(C(=O)OC)=C(c1ccc(OC(F)(F)F)cc1)C2	0.2	.	.	-9.3	10.6	.	.	.	.
CC[C@@H]1C(=O)OC[C@@H]1Cc1cncn1C	7.2	55.0*![inhibitor]	4.0	0.7	9.3	88.0	99.0	-5.0	99.0
CCCCCn1c(=O)c(C(=O)Nc2ccccc2C)c(O)c2ccccc21	-39.0	100.0	-1.0	4.6	-2.1	100.0	.	.	.
SMILES	UCH37 DUB inh	MEKK2wt PB1 HTS	MEKK2mut PB1 HTS	UBC13 inh	Apaf1 inhib	MEKK3 PB1 HTS	MEKK2wt confirm	MEKK2mut confirm	MEKK3 confirm
CN1CCN(c2ccc(Cl)cc2N)CC1	1.6	101.0	-4.0	-8.4	-6.2	97.0	.	.	.
CN(C)Cc1c[nH]c2ccc([N+](=O)[O-])cc12	4.9	.	.	.	.	.	.	.	.
COc1ccc(CNCCc2c[nH]c3ccccc23)c(OC)c1OC	.	118.0	8.0	14.3	-15.0	105.0	.	.	.
OCCNc1c2c(nc3ccccc13)CCCC2	8.9	0.0*[inhibitor]	-42.0	-7.6	-2.2	0.0*[inhibitor]	104.0	-2.0	104.0
Cc1cccc(OP(N)(=O)Oc2cccc(C)c2)c1	0.8	120.0	29.0	3.5	-3.5	132.0*	92.0	-12.0	97.0
COc1ccc2[nH]cc(CCN)c2c1	1.4	152.0*	14.0	1.8	-0.3	91.0	111.0	12.0	99.0
CN1CCN(Cc2nc3ccccc3c(=O)[nH]2)CC1	2.9	102.0	8.0	5.8	-6.2	103.0	.	.	.
CN1/C(=C\C=Nc2ccccc2)C(C)(C)c2ccccc21	6.4	0.0*[inhibitor]	1.0	-9.3	6.8	80.0	104.0	4.0	100.0
Cc1cc(C=O)c(C)n1C(C)C	1.2	98.0	1.0	-10.5	5.9	101.0	.	.	.
Nc1c(C(=O)NCc2ccco2)c2nc3ccccc3nc2n1CCN1CCCCC1	i	146.0*	29.0*	-25.8	4.8	122.0*	139.0	16.0	105.0
CCOC(=O)C1(c2ccccc2)CCN(CCC(C#N)(c2ccccc2)c2ccccc2)CC1	0.2	136.0*	6.0	6.2	16.1	101.0	132.0	27.0	103.0
C=CCn1c(O)c(/C(C)=N/N2CCCCC2)c(=O)[nH]c1=O	2.1	105.0	10.0	-2.2	8.5	107.0	.	.	.
CCOC(=O)C1(c2ccccc2)CCN(CCC(=O)Nc2ccc(C(=O)OC)cc2)CC1	0.4	.	.	10.0	7.1	.	.	.	.
CCCCOC(=O)C1=C(N)OC2=C(C(=O)CCC2)[C@]12C(=O)N(C)c1ccccc12	0.5	98.0	-3.0	-1.0	-17.9	97.0	.	.	.
